{"source": "ChEMBL document CHEMBL1145287", "about": "“Docking and 3-D QSAR studies on indolyl aryl sulfones. Binding mode exploration at the HIV-1 reverse transcriptase non-nucleoside binding site and design of highly active N-(2-hydroxyethyl)carboxamide and N-(2-hydroxyethyl)carbohydrazide derivatives” (J Med Chem, 2005)", "details_in_all_cases": "Homo sapiens", "key": {"[1]": {"system": "MT4", "assay": "Protection of infected MT-4 cells from wtIIIB-HIV-1-induced cytopathogenicity", "format": "functional, cell-based", "outline": "(§1)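 MT-4 cells (1 × 10⁴/well, RPMI 1640 with 10% FCS, 37 °C, 5% CO₂) were infected with HIV-1 IIIB (H9/IIIB supernatant) at an inoculum causing complete cytopathicity by day 4, across graded compound concentrations. Viability was read by MTT, with cytotoxicity run in parallel on mock-infected cells. Concentration giving 50% protection reported as the mean of three experiments.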"}, "[2]": {"system": "MT4", "assay": "(§2) Concentration required for 50% protection of infected MT-4 cells from wtIIIB-HIV-1-induced cytopathogenicity was determined by the MTT method", "format": "functional, cell-based", "outline": "as §1"}, "[3]": {"system": "C8166", "assay": "Concentration required to reduce the amount of p24 by 90% in C8166 cells infected with an efavirenz-resistant strain EFVR", "format": "functional", "outline": "(§3)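 C8166 cells (1 × 10⁴/well) with serial compound dilutions (200 mM DMSO stock diluted in medium), infected with K103R/V179D/P225H virus selected from IIIB by passage in C8166 cells with efavirenz up to 2 μM (stock 3.0 × 10⁵ CCID₅₀/mL); 37 °C incubation; p24 measured by immunoenzymatic kit; value = concentration giving 90% p24 reduction.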"}, "[4]": {"system": "MT4", "assay": "Compound concentration required to achieve 50% protection of infected MT-4 cells from K103N-Y181C strain was determined by the MTT method", "format": "functional, cell-based", "outline": "(§4)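 MT-4 cells (1 × 10⁴/well, RPMI 1640 + 10% FCS) exposed to serial compound dilutions (200 mM DMSO stock diluted in medium), infected with enough virus to give full cytopathicity by day 4; wt IIIB from H9/IIIB supernatant, Y181C and K103N–Y181C from NNRTI-selected passages.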"}, "[5]": {"system": "C8166", "assay": "Concentration required to reduce the amount of p24 by 90% in wtIIIB-HIV-1-infected C8166 cells", "format": "functional", "outline": "(§5)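 Acute infection of C8166 cells (1 × 10⁴/well, RPMI 1640 with 10% FCS, 37 °C, 5% CO₂) by HIV-1 IIIB from persistently infected H9/IIIB supernatant, with a virus inoculum sized to cause complete cytopathicity at day 4, in the presence of serially diluted compound (DMSO stock diluted in medium). p24 antigen was measured by immunoenzymatic kit. Concentration giving 90% reduction of p24 reported.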"}, "[6]": {"system": "MT4", "assay": "Concentration required to achieve 50% protection of infected MT-4 cells from K103N-Y181C", "format": "functional, cell-based", "outline": "as §4"}, "[7]": {"system": "C8166", "assay": "Compound concentration required to reduce the amount of p24 by 90% in C8166 cells infected with an efavirenz-resistant strain EFVR carrying mutations K103R, V179D, and P225H", "format": "functional", "outline": "as §3"}, "[8]": {"system": "C8166", "assay": "Compound concentration required to reduce the amount of p24 by 90% in wtIIIBinfected C8166 cells", "format": "functional", "outline": "as §5"}, "[9]": {"system": "MT4", "assay": "as §2", "format": "functional, cell-based", "outline": "as §4", "remark": "listed apart in the source"}, "[10]": {"system": "MT4", "assay": "Concentration required to achieve 50% protection of infected MT-4 cells from Y181C-HIV-1 strain", "format": "functional, cell-based", "outline": "as §4"}, "[11]": {"system": "MT4", "assay": "Compound concentration required to achieve 50% protection of infected MT-4 cells from Y181C strain was determined by the MTT method", "format": "functional, cell-based", "outline": "as §4"}}, "data": [{"smiles": "CC(=O)c1ccc2[nH]c(C(N)=O)c(S(=O)(=O)c3cc(C)cc(C)c3)c2c1", "values": [{"measurement": "EC50", "setting": "[1]", "result": 15, "unit": "nM"}]}, {"smiles": "NNC(=O)c1[nH]c2ccc(Cl)cc2c1Sc1cc(Cl)ccc1N", "values": [{"measurement": "EC50", "setting": "[1]", "result": "> 13000", "unit": "nM"}]}, {"smiles": "NC(=O)c1[nH]c2ccc(Cl)cc2c1S(=O)(=O)c1ccc(Cl)cc1", "values": [{"measurement": "EC50", "setting": "[1]", "result": 11, "unit": "nM"}]}, {"smiles": "NNC(=O)c1[nH]c2ccccc2c1S(=O)(=O)c1ccccc1", "values": [{"measurement": "EC50", "setting": "[1]", "result": 530, "unit": "nM"}]}, {"smiles": "CCOC(=O)C(=O)c1cc2cc(Cl)ccc2n1S(=O)(=O)c1cc(Cl)ccc1N", "values": [{"measurement": "EC50", "setting": "[1]", "result": 8300, "unit": "nM"}]}, {"smiles": "NC(=O)c1[nH]c2ccc(Cl)cc2c1Sc1cc(Cl)ccc1N", "values": [{"measurement": "EC50", "setting": "[1]", "result": 1600, "unit": "nM"}]}, {"smiles": "Cc1ccc(S(=O)(=O)c2c(C(N)=O)[nH]c3ccc(Cl)cc23)c(C)c1", "values": [{"measurement": "EC50", "setting": "[1]", "result": 4, "unit": "nM"}]}, {"smiles": "NNC(=O)c1[nH]c2ccc(Cl)cc2c1Sc1ccc(F)cc1", "values": [{"measurement": "EC50", "setting": "[1]", "result": 5000, "unit": "nM"}]}, {"smiles": "CCOC(=O)C(=O)c1cc2ccccc2n1S(=O)(=O)c1cc(Cl)ccc1[N+](=O)[O-]", "values": [{"measurement": "EC50", "setting": "[1]", "result": "> 100000", "unit": "nM"}]}, {"smiles": "NNC(=O)c1[nH]c2ccc(Cl)cc2c1S(=O)(=O)c1ccc(Cl)cc1", "values": [{"measurement": "EC50", "setting": "[1]", "result": 190, "unit": "nM"}]}, {"smiles": "O=[N+]([O-])c1ccc(Cl)c(S(=O)(=O)n2ccc3ccccc32)c1", "values": [{"measurement": "EC50", "setting": "[2]", "result": 6030, "unit": "nM"}]}, {"smiles": "CC(C)c1ccc(S(=O)(=O)c2c(C(N)=O)[nH]c3ccc(Cl)cc23)cc1", "values": [{"measurement": "EC50", "setting": "[1]", "result": 80, "unit": "nM"}]}, {"smiles": "O=C1Nc2ccc(Cl)cc2[C@@](C#CC2CC2)(C(F)(F)F)O1", "note": "[EFAVIRENZ]", "values": [{"measurement": "EC90", "setting": "[3]", "result": 1800, "unit": "nM"}, {"measurement": "EC50", "setting": "[4]", "result": 150, "unit": "nM"}, {"measurement": "EC90", "setting": "[5]", "result": 8, "unit": "nM"}, {"measurement": "EC50", "setting": "[6]", "result": 150, "unit": "nM"}, {"measurement": "EC90", "setting": "[7]", "result": 1800, "unit": "nM"}, {"measurement": "EC90", "setting": "[8]", "result": 8, "unit": "nM"}]}, {"smiles": "CCOC(=O)C(=O)c1cc2cc(Cl)ccc2n1S(=O)(=O)c1cc(Cl)ccc1[N+](=O)[O-]", "values": [{"measurement": "EC50", "setting": "[1]", "result": "> 31000", "unit": "nM"}]}, {"smiles": "NC(=O)c1[nH]c2ccc(Cl)cc2c1Sc1c(Cl)cccc1Cl", "values": [{"measurement": "EC50", "setting": "[1]", "result": 1200, "unit": "nM"}]}, {"smiles": "NNC(=O)c1[nH]c2ccc(Cl)cc2c1S(=O)(=O)c1cc(Cl)ccc1N", "values": [{"measurement": "EC50", "setting": "[1]", "result": 300, "unit": "nM"}]}, {"smiles": "NC(=O)c1[nH]c2ccc(Cl)cc2c1S(=O)(=O)c1cc(Cl)ccc1N", "values": [{"measurement": "EC50", "setting": "[1]", "result": 40, "unit": "nM"}]}, {"smiles": "O=Cc1cc2ccccc2n1S(=O)(=O)c1ccccc1", "values": [{"measurement": "EC50", "setting": "[1]", "result": "> 150000", "unit": "nM"}]}, {"smiles": "CCOC(=O)C(=O)c1cc2cc(Cl)ccc2n1S(=O)(=O)c1ccc(Cl)cc1", "values": [{"measurement": "EC50", "setting": "[1]", "result": "> 200000", "unit": "nM"}]}, {"smiles": "CCOC(=O)c1[nH]c2ccc(Cl)cc2c1Sc1ccccc1N", "values": [{"measurement": "EC50", "setting": "[1]", "result": 2300, "unit": "nM"}]}, {"smiles": "Cc1cc(C)cc(S(=O)(=O)c2c(C(=O)NN)[nH]c3ccc(Cl)cc23)c1", "values": [{"measurement": "EC50", "setting": "[1]", "result": 130, "unit": "nM"}]}, {"smiles": "Cc1cc(C)cc(S(=O)(=O)c2c(C(=O)NCCO)[nH]c3ccc(Cl)cc23)c1", "values": [{"measurement": "EC50", "setting": "[9]", "result": 1, "unit": "nM"}, {"measurement": "EC90", "setting": "[3]", "result": 100, "unit": "nM"}, {"measurement": "EC50", "setting": "[4]", "result": 500, "unit": "nM"}, {"measurement": "EC90", "setting": "[5]", "result": 5, "unit": "nM"}, {"measurement": "EC50", "setting": "[6]", "result": 500, "unit": "nM"}, {"measurement": "EC90", "setting": "[7]", "result": 100, "unit": "nM"}, {"measurement": "EC50", "setting": "[10]", "result": 10, "unit": "nM"}, {"measurement": "EC50", "setting": "[1]", "result": 1, "unit": "nM"}, {"measurement": "EC50", "setting": "[2]", "result": 1, "unit": "nM"}, {"measurement": "EC50", "setting": "[11]", "result": 10, "unit": "nM"}, {"measurement": "EC90", "setting": "[8]", "result": 5, "unit": "nM"}]}, {"smiles": "NC(=O)c1[nH]c2ccccc2c1Sc1ccccc1", "values": [{"measurement": "EC50", "setting": "[1]", "result": 1400, "unit": "nM"}]}, {"smiles": "NC(=O)C(=O)c1cc2ccccc2n1S(=O)(=O)c1ccccc1", "values": [{"measurement": "EC50", "setting": "[1]", "result": 15000, "unit": "nM"}]}, {"smiles": "NC(=O)c1[nH]c2ccccc2c1S(=O)(=O)c1cc(Cl)ccc1N", "values": [{"measurement": "EC50", "setting": "[1]", "result": 300, "unit": "nM"}]}, {"smiles": "CCOC(=O)c1[nH]c2ccccc2c1Sc1cc(Cl)ccc1N", "values": [{"measurement": "EC50", "setting": "[1]", "result": "≥ 200000", "unit": "nM"}]}, {"smiles": "CC(C)OC(=O)c1c(C=O)n(S(=O)(=O)c2ccccc2)c2ccc(Cl)cc12", "values": [{"measurement": "EC50", "setting": "[1]", "result": "> 200000", "unit": "nM"}]}, {"smiles": "Cc1cc(C)cc(S(=O)(=O)c2c(C(N)=O)[nH]c3ccc(C(C)O)cc23)c1", "note": "(stereo unspecified)", "values": [{"measurement": "EC50", "setting": "[1]", "result": 25, "unit": "nM"}]}, {"smiles": "Nc1cc(Cl)ccc1S(=O)(=O)n1ccc2ccccc21", "values": [{"measurement": "EC50", "setting": "[2]", "result": 74100, "unit": "nM"}]}, {"smiles": "Cc1ccc(Sc2c(C(=O)NN)[nH]c3ccc(Cl)cc23)cc1", "values": [{"measurement": "EC50", "setting": "[1]", "result": 1500, "unit": "nM"}]}, {"smiles": "Cc1ccc(Sc2c(C(N)=O)[nH]c3ccc(Cl)cc23)cc1", "values": [{"measurement": "EC50", "setting": "[1]", "result": "> 450", "unit": "nM"}]}, {"smiles": "Cc1ccc(S(=O)(=O)c2c(C(=O)NN)[nH]c3ccc(Cl)cc23)cc1", "values": [{"measurement": "EC50", "setting": "[1]", "result": 50, "unit": "nM"}]}, {"smiles": "NC(=O)c1[nH]c2ccc(Cl)cc2c1S(=O)(=O)c1ccc(F)cc1", "values": [{"measurement": "EC50", "setting": "[1]", "result": 14, "unit": "nM"}]}, {"smiles": "NNC(=O)c1[nH]c2ccc(Cl)cc2c1S(=O)(=O)c1ccccc1", "values": [{"measurement": "EC50", "setting": "[1]", "result": 10, "unit": "nM"}]}, {"smiles": "O=[N+]([O-])c1cc(Cl)ccc1S(=O)(=O)n1ccc2ccccc21", "values": [{"measurement": "EC50", "setting": "[2]", "result": 15800, "unit": "nM"}]}, {"smiles": "NNC(=O)c1[nH]c2ccc(Cl)cc2c1S(=O)(=O)c1ccc(F)cc1", "values": [{"measurement": "EC50", "setting": "[1]", "result": 320, "unit": "nM"}]}, {"smiles": "NNC(=O)c1[nH]c2ccc(Cl)cc2c1Sc1ccc(Cl)cc1", "values": [{"measurement": "EC50", "setting": "[1]", "result": 10000, "unit": "nM"}]}, {"smiles": "NC(=O)c1[nH]c2ccc(Cl)cc2c1Sc1ccc(F)cc1", "values": [{"measurement": "EC50", "setting": "[1]", "result": 1400, "unit": "nM"}]}, {"smiles": "CCOC(=O)c1[nH]c2ccccc2c1S(=O)(=O)c1cc(Cl)ccc1N", "values": [{"measurement": "EC50", "setting": "[1]", "result": 2500, "unit": "nM"}]}, {"smiles": "Cc1cccc(S(=O)(=O)c2c(C(N)=O)[nH]c3ccc(Cl)cc23)c1", "values": [{"measurement": "EC50", "setting": "[1]", "result": 1, "unit": "nM"}]}, {"smiles": "CCOC(=O)c1c(C=O)n(S(=O)(=O)c2ccccc2)c2ccc(Cl)cc12", "values": [{"measurement": "EC50", "setting": "[1]", "result": "> 42000", "unit": "nM"}]}]}
